Test [1] can be described thus: inhibitors of TNFa-induced NFkB p65 translocation, primary screen, imaging, HUVEC, MLSMR starter and 10KST1 sets (AID 438;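 active means inhibition above 20% together with a positive visual image hit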;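 further: compound added about 3h40 before a 20 min TNFalpha stimulation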;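 on inhibition: signal is the nuclear over cytoplasmic p65 intensity ratio per well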). To be noted: HUVEC TNFa-induced p65 nuclear translocation; cell count: measured here: nuclei count (cytotoxicity indicator), at 2.08 µM; inhibition: at 2 µM, stronger effect = higher value, 0% TNFa-plus-vehicle, 100% no-TNFa wells.
Test [2] in a line: reduction of polyQ htt aggregates in cells – imaging, exon1htt(103Q)mCFP cells, high-content imaging, primary screen (AID 483;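 active means visual image review flags a hit and inhibition of aggregation exceeds 20%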;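 further: compound exposure lasted 3 days before fixation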;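 on nuclei count: percent of the per-plate median nuclei count of sample wells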). To be noted: exon1htt(103Q)mCFP cell line, aggregate imaging, at 2 µM; inhibition of aggregation: stronger effect = higher value; nuclei count: measured here: cell count, toxicity.
A short description of test [3]: endothelial E-selectin expression blockers – imaging, HUVEC, immunofluorescence, MLSMR starter and 10KST1 sets, primary screen (AID 487;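 active means visually confirmed hit in the image check and inhibition above 20%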;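 on inhibition: signal is fraction of cell area covered by stained E-selectin grains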;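 on nuclei count: 100% = median nuclei count of all wells on the same plate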). To be noted: HUVEC TNFalpha-induced E-selectin immunofluorescence imaging, at 2 µM; inhibition: stronger effect = higher value; nuclei count: measured here: cell number, toxicity.
The target in test [4] is Voltage-gated potassium channel subunit beta-2 (Rattus norvegicus) (UniProt P62483). Kind of test: inhibitors of rat Kvbeta2 reductase activity – biochemical, NADPH fluorescence, primary screen (AID 622;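 active means fluorescence slope higher than the sample average by over 3 SD, cut at about -0.22 in these data, passing the limit was not always enough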;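 further: slope of raw intensity against log time taken from 70 to 1610 s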). To be noted: recombinant KvBeta, 4-cyanobenzaldehyde reduction, at 10 µM, stronger effect = higher value.
Test [5] has the same target. Nature of the test: enhancers of rat Kvbeta2 NADPH turnover – biochemical, NADPH fluorescence, primary screen (AID 623;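 active means NADPH fluorescence slope more negative than the mean of all samples by about 3 SD, 99.7% confidence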;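 further: fluorescence intensity change per second fitted from 20 to 320 s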). To be noted: Recombinant KvBeta, NADPH fluorescence decrease slope, 10 min; at 10 µM; stronger effect = lower value.
For test [6], the target named is Alpha-2C adrenergic receptor (Homo sapiens) (UniProt P18825). Nature of the test: compounds altering alpha2C-coupled GIRK flux – cell-based, HEK293 alpha2C/GIRK1/2, thallium flux, primary screen (AID 624;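 active means fluorescence slope after compound addition differing from the mean of all screened samples at 99.7% confidence, in either direction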;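 further: slope of fluorescence ratio to pre-addition baseline per second over 15 to 24 s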). To be noted: thallium flux BTC fluorescence, at 10 µM, actives lie on both sides.
Test [7] is described as follows: inhibitors of larval lipid processing in zebrafish, primary screen, whole organism, PED6 fluorescence, gall bladder and intestine (AID 686;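 active means a full or partial loss of lipid-probe fluorescence in the fish gall bladder, intestine or both, judged by eye; inactive means no fluorescence loss, or compound toxic to the fish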;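 further: larvae 5 to 7 days old with five fish per well; signal comes from phospholipase A2 cleavage of quenched PED6 carried via bile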). To be noted: Zebrafish larvae PED6 lipid processing, fluorescence scoring; screened at 20 µM (by protocol). The gist of the method: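 Incubation: overnight exposure of larvae to compound plus PED6 / Test system: live zebrafish larvae aged 5-7 days, whole organism / Amount: 5 larvae per well / Read-out basis: visual per-well fluorescence inhibition score / Signal: visual fluorescence microscopy scoring of gall bladder, gut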

A short description of test [8]: blockers of RIG-like receptor reporter activation – cell-based, Sendai virus stimulus, luciferase, 10K MLSCN set, TLR/RLR signaling modifier project, primary screen (AID 602276;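 active means inhibition at or above 50% at 10 µM; inactive means inhibition below 50%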;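 further: firefly luciferase from ISG56 promoter only with Renilla not read in this screen; 0% = Sendai virus plus DMSO and 100% = medium plus DMSO without virus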). To be noted: HEK293 RL24 IRF3 luciferase reporter, at 10 µM, stronger effect = higher value. For orientation: In a reporter assay the amount or activity of a reporter protein is the signal.
The nature of test [9]: TLR3 IRF3 reporter activation blockers – cell-based, poly I:C stimulus, luciferase, 10K MLSCN set, primary screen (AID 602277). To be noted: HEK293-TLR3 RL24 IRF3 luciferase reporter, at 10 µM, stronger effect = higher value.

Calls of active or inactive are those of the source.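 How the source made its calls, unless noted: active means inhibition of the reporter signal at or above 50%; inactive means inhibition below 50%.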

Sequence of Alpha-2C adrenergic receptor (Homo sapiens) (P18825 whole entry, looked up): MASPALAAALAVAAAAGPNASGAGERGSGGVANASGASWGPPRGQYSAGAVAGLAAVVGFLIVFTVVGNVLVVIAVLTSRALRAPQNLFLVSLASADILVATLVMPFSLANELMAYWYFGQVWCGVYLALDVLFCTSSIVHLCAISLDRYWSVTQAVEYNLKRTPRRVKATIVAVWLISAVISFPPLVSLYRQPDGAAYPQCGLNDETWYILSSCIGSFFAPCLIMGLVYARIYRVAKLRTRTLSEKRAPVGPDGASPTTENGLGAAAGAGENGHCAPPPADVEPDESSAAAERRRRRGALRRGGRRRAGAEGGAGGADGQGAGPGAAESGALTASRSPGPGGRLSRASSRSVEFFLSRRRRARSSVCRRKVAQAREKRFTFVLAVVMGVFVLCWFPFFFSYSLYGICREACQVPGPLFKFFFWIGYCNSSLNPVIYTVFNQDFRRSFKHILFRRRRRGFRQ
Sequence of Voltage-gated potassium channel subunit beta-2 (Rattus norvegicus) (P62483 whole entry, looked up): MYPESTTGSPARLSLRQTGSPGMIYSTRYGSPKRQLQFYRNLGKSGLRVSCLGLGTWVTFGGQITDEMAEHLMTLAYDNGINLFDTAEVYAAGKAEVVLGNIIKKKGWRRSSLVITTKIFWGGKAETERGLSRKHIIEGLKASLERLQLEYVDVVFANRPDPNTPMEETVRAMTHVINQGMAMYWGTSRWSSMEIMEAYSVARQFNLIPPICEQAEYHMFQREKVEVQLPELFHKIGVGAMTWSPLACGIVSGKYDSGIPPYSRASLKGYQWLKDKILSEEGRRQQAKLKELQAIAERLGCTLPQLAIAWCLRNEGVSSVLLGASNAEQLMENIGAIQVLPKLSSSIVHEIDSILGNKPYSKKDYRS

In the case of `O=S(=O)(Nn1cnnc1)c1ccccc1Cl`, in test [1], the cell count was found to be 647. Further, the inhibition is 4.3% (inactive) in test [1], 45.5% (inactive) in [3], -7.35% (inactive) in [8] and -10.4% (inactive) in [9]. The inhibition of aggregation in test [2] was -12.3% (inactive). Besides, the results for the nuclei count in test [2] and in test [3] were 99% and 81.7%, respectively. The fluorescence slope in test [4] is -0.402 (inactive). The NADPH fluorescence slope in test [5] is -8.6e-06 (inactive). Also, the slope in test [6] is 0.00434 (inactive). For the same molecule, the outcome in test [7] was inactive.
With `CCN(CC)c1ccc(C(=O)n2cnc3ccccc32)cc1`, the cell count in test [1] turned out to be 461. Besides, the inhibition in [1] is 12.1% (inactive); in test [3], -306% (inactive); in test [8], 25.3% (inactive); in [9], -37.1% (inactive). Besides, the inhibition of aggregation in [2] was 7.1% (inactive). For the same molecule, the nuclei count in test [2] came to 95.4%; in [3] it was 128%. Besides, the fluorescence slope in test [4] is -0.284 (inactive). Besides, the NADPH fluorescence slope in test [5] is -3.9e-05 (inactive). Besides, the slope in test [6] was 0.00386 (inactive). In [7], the molecule was classed as inactive.
Take `Cc1cc(N2C(=O)CC(N3CCN(c4ccc(C(=O)c5cccs5)cc4)CC3)C2=O)no1` (stereo unspecified): the cell count in [1] worked out at 654. In addition, the inhibition in test [1] was 10.8% (inactive); in [3], -31.2% (inactive); in test [8] it was -4.13% (inactive); in test [9], -9.36% (inactive). In addition, in [2], the inhibition of aggregation was -3% (inactive). Besides, the nuclei count in test [2] is 112%; in test [3], 93.1%. For the same molecule, in test [4], the fluorescence slope was -0.392 (inactive). The NADPH fluorescence slope in [5] was -4.4e-05 (inactive). Also, in test [6], the slope is 0.00594 (inactive). The result in test [7] was inactive.
Turning to `CCN(CC(=O)Nc1ccc2c(c1)CCC2)Cc1nc2ccccc2c(=O)[nH]1`, the cell count in test [1] was determined as 382. For the same molecule, the inhibition was 1.3% (inactive) in test [1], -1.6% (inactive) in [3], 13.7% (inactive) in test [8] and 14.8% (inactive) in test [9]. The inhibition of aggregation in test [2] is -17.4% (inactive). Also, the nuclei count in [2] and in [3] was 102% each time. Also, the fluorescence slope in test [4] is -0.455 (inactive). In addition, the NADPH fluorescence slope in test [5] was -3.6e-05 (inactive). Also, the slope in [6] is 0.00524 (inactive). For the same molecule, the molecule was classed as inactive in test [7].
In the case of `Cc1oc2c(c1C(=O)NCc1ccccc1)CCCC2`, the cell count in test [1] stood at 437. Also, the inhibition in test [1] was 1.3% (inactive); in [3], 4.8% (inactive); in [8] it was 9.63% (inactive); in test [9] it was 4.5% (inactive). The inhibition of aggregation in [2] was -13.6% (inactive). Besides, the nuclei count worked out at 108% in test [2] and 130% in test [3]. In addition, in [4], the fluorescence slope is -0.464 (inactive). In [5], the NADPH fluorescence slope was -4.8e-05 (inactive). Also, the slope in test [6] was 0.00391 (inactive). Besides, the outcome in test [7] was inactive.
Consider `Cc1cc(NC(=O)CSc2nc(C3CC3)nc3sc4c(c23)CCC(C)C4)no1` (stereo unspecified), for which the cell count in test [1] came to 321. The inhibition was -1.3% (inactive) in [1], -43% (inactive) in test [3], -13.4% (inactive) in test [8] and -24.3% (inactive) in test [9]. The inhibition of aggregation in [2] was 0.7% (inactive). In addition, the nuclei count was determined as 75.3% in test [2] and 113% in test [3]. The fluorescence slope in test [4] was -0.394 (inactive). Also, the NADPH fluorescence slope in test [5] is -5.2e-05 (inactive). Moreover, the slope in test [6] was 0.00786 (inactive). Also, the result in test [7] was inactive.
On to `COc1cc2c(cc1NC(=O)CSc1nnc(Cc3cccs3)n1C)oc1ccccc12`, for which the cell count in test [1] came to 368. Moreover, the inhibition in test [1] was 4.7% (inactive); in test [3] it was -30.5% (inactive); in [8], 13.9% (inactive); in test [9], 5.76% (inactive). In test [2], the inhibition of aggregation was 9.3% (inactive). Further, the nuclei count came out at 104% in test [2] and 112% in [3]. Moreover, the fluorescence slope in test [4] is -0.45 (inactive). Further, in [5], the NADPH fluorescence slope was -0.000107 (inactive). In addition, in [6], the slope is 0.00401 (inactive). In addition, the call in test [7] was inactive.
`Cc1cccc(C)c1-n1nnnc1SCSc1nnnn1-c1c(C)cccc1C`: the cell count in [1] worked out at 409. Also, the inhibition is 7.5% (inactive) in test [1], -231% (inactive) in test [3], 4.69% (inactive) in test [8] and 15% (inactive) in test [9]. Further, the inhibition of aggregation in test [2] is -3.2% (inactive). The nuclei count came to 101% in [2] and 116% in test [3]. Further, the fluorescence slope in test [4] was -0.445 (inactive). In addition, the NADPH fluorescence slope in test [5] was -2.4e-07 (inactive). Further, the slope in [6] was 0.00806 (inactive). The molecule was called inactive in test [7].
Take `Cc1cc(-c2ccccc2)nc(SCc2ccc(C(=O)O)o2)n1`: the cell count in [1] turned out to be 398. The inhibition was -1.3% (inactive) in [1], -106% (inactive) in test [3], 7.19% (inactive) in test [8] and 8.59% (inactive) in test [9]. Moreover, the inhibition of aggregation in test [2] was 0.6% (inactive). Besides, the nuclei count in [2] stood at 86.2%; in test [3], 105%. Further, the fluorescence slope in test [4] is -0.373 (inactive). The NADPH fluorescence slope in test [5] is -6.9e-05 (inactive). For the same molecule, the slope in [6] was 0.00508 (inactive). For the same molecule, the outcome in test [7] was inactive.
Consider `Cc1ccc(S(=O)(=O)N2CCCN(S(=O)(=O)C3CCS(=O)(=O)C3)CC2)cc1` (stereo unspecified), for which, in test [1], the cell count is 455. Besides, the inhibition in test [1] was 2.4% (inactive); in test [3], -102% (inactive); in test [8], 12.7% (inactive); in test [9], 14% (inactive). In test [2], the inhibition of aggregation is -22.7% (inactive). For the same molecule, the figures for the nuclei count in [2] and in test [3] were 111% and 129%, respectively. Further, in test [4], the fluorescence slope was -0.366 (inactive). For the same molecule, the NADPH fluorescence slope in [5] was -4.2e-05 (inactive). For the same molecule, in [6], the slope is 0.00596 (inactive). Further, the molecule was called inactive in [7].
Turning to `COC(=O)C1C2C=CC3(CN(CC4CCCO4)C(=O)C13)O2` (stereo unspecified), the cell count in [1] was found to be 504. In addition, the inhibition in [1] was 4% (inactive); in [3] it was 9.9% (inactive); in [8], 5.61% (inactive); in test [9], 11.6% (inactive). In test [2], the inhibition of aggregation is -7.3% (inactive). Besides, the values for the nuclei count in [2] and in test [3] were 111% and 98.5%, respectively. In [4], the fluorescence slope was -0.457 (inactive). Further, the NADPH fluorescence slope in test [5] is -1.5e-05 (inactive). Further, the slope in [6] is 0.00504 (inactive). Moreover, the result in test [7] was inactive.
`Cc1ccc(-c2nn[nH]n2)cc1`: the cell count in test [1] amounted to 334. Also, the inhibition is -7.1% (inactive) in [1], -4.4% (inactive) in [3], 4.2% (inactive) in [8] and 10.7% (inactive) in test [9]. Moreover, the inhibition of aggregation in test [2] is -16.2% (inactive). In addition, the figures for the nuclei count in test [2] and in test [3] were 117% and 123%, respectively. In test [4], the fluorescence slope was -0.474 (inactive). Further, the NADPH fluorescence slope in test [5] is -3.8e-05 (inactive). For the same molecule, the slope in test [6] was 0.00429 (inactive). Besides, the molecule was classed as inactive in [7].
Consider `COCCNC(=O)C(c1ccc(C)o1)N(Cc1cccs1)C(=O)c1snc(C(N)=O)c1N` (stereo unspecified), for which the cell count in [1] came out at 387. Besides, the inhibition was 3.5% (inactive) in [1], -93.7% (inactive) in test [3], -13.8% (inactive) in [8] and -11.9% (inactive) in test [9]. The inhibition of aggregation in test [2] was 6.6% (inactive). For the same molecule, the nuclei count stood at 96.3% in test [2] and 117% in test [3]. Besides, the fluorescence slope in test [4] was -0.379 (inactive). For the same molecule, the NADPH fluorescence slope in [5] was -4.3e-05 (inactive). The slope in test [6] was 0.00484 (inactive). Besides, the molecule was called inactive in test [7].

One may read the inhibition as the relative decrease from the control value, in per cent.
